One data set has as its system HCC 2998. The experiment in a line: Antiproliferative activity against human HCC 2998 cells assessed as cell growth at 10 uM incubated for 48 hrs by SRB assay relative to control. Type of data set: functional. The note with it: read-out: Activity. The method in brief: (§1)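 Single-concentration screen at 10 μM run by NCI on its NCI-60 human tumour panel (blood, lung, colon, CNS, melanoma, ovary, kidney, prostate, breast), following the NCI-60 published methodology. Read-out is growth percent relative to untreated cells.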
Background: Sulforhodamine B stains cellular protein and so reports cell mass.

The test system of the next data set is T47D. The experiment in a line: Antiproliferative activity against human T47D cells assessed as cell growth at 10 uM incubated for 48 hrs by SRB assay relative to control. Type of data set: functional. The note with it: read-out: Activity. The essentials:
(§2)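 NCI-60 single-dose screen: compounds tested at 10 μM, and growth percent of each cell line calculated. The full method follows the NCI DTP protocol.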

Another data set relates to NCI/ADR-RES. The experiment in a line: Antiproliferative activity against human NCI/ADR-RES cells assessed as cell growth at 10 uM incubated for 48 hrs by SRB assay relative to control. Type of data set: functional. The note with it: read-out: Activity. The method in brief: as §1
In another data set the test system is OVCAR-3. Nature of the data set: Antiproliferative activity against human OVCAR-3 cells assessed as cell growth at 10 uM incubated for 48 hrs by SRB assay relative to control. Type of data set: functional. Particulars: read-out: Activity. The essentials: as §1
A further data set has as its system ACHN. The experiment in a line: Antiproliferative activity against human ACHN cells assessed as cell growth at 10 uM incubated for 48 hrs by SRB assay relative to control. Type of data set: functional. Particulars: read-out: Activity. The method in brief: as §1
A further data set deals with MDA-MB-435. Nature of the data set: Antiproliferative activity against human MDA-MB-435 cells assessed as cell growth at 10 uM incubated for 48 hrs by SRB assay relative to control. Type of data set: functional. The note with it: read-out: Activity. The method in brief:
as §1

In data set [1] the target is T1, Protein deacetylase HDAC6 (Homo sapiens, UniProt Q9UBN7).
T1 sequence (Q9UBN7 whole entry): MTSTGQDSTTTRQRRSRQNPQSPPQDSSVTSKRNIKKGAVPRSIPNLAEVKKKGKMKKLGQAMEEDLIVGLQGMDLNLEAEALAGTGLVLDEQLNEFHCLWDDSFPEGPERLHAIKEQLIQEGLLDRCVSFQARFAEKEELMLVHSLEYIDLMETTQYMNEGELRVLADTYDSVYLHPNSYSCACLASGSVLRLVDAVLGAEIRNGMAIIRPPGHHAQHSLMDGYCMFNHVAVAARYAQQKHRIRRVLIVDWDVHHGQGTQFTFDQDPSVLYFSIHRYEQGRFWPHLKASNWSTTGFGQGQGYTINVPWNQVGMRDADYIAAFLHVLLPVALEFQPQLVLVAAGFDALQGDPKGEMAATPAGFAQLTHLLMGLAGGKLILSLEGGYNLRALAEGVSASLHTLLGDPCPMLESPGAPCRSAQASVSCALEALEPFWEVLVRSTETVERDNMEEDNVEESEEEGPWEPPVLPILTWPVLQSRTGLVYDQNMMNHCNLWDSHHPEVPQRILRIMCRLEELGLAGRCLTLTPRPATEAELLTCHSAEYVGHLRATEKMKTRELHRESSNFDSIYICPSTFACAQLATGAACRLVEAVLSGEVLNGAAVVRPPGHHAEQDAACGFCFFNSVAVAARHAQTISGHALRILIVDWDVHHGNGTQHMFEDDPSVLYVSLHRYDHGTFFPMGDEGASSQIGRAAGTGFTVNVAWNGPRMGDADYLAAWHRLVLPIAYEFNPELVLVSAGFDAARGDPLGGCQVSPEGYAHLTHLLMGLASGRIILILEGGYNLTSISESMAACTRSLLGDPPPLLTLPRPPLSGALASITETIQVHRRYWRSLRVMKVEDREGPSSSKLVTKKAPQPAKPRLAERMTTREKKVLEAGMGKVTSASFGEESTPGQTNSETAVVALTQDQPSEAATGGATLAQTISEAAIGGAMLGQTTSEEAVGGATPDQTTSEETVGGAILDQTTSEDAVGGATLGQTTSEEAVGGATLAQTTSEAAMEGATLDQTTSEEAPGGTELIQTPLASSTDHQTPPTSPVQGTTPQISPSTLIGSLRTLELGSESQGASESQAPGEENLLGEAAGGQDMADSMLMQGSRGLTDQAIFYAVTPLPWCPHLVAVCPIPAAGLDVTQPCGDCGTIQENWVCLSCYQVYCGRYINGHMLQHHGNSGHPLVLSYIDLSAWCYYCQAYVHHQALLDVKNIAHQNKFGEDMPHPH
The experiment in a line: Inhibition of HDAC6 (unknown origin) using Fluor de lys as substrate by fluorescence based analysis.

For another data set, the system named is PC-3. Nature of the data set: Antiproliferative activity against human PC-3 cells assessed as cell growth at 10 uM incubated for 48 hrs by SRB assay relative to control. Type of data set: functional. The note with it: read-out: Activity. The method in brief: as §1
The subject of a further data set is HCT-15. The experiment in a line: Antiproliferative activity against human HCT-15 cells assessed as cell growth at 10 uM incubated for 48 hrs by SRB assay relative to control. Type of data set: functional. The note with it: read-out: Activity. The essentials: as §1
The nature of data set [2]: Cytotoxicity against human HS5 cells assessed as inhibition of cell growth incubated for 72 hrs by alamar blue assay. Type of data set: toxicity, cell-based. The essentials:
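Cells were grown in IMDM with 20% FBS and penicillin/streptomycin at 37 °C in 5% CO2. Drug-treated cells were incubated 72 h. Alamar blue (1 mM solution) was then added for 5–6 h, and fluorescence read at 530/590 nm.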
In general terms: The colour change of resazurin is a common sign of viable cells or microbes.

In a further data set the test system is RXF 393. The experiment in a line: Antiproliferative activity against human RXF 393 cells assessed as cell growth at 10 uM incubated for 48 hrs by SRB assay relative to control. It is filed as functional. Particulars: read-out: Activity. The essentials:
as §1

Another data set concerns KM12. The experiment in a line: Antiproliferative activity against human KM12 cells assessed as cell growth at 10 uM incubated for 48 hrs by SRB assay relative to control. Type of data set: functional. Particulars: read-out: Activity. The essentials: as §1
The next data set has as its system SK-OV-3. Nature of the data set: Antiproliferative activity against human SK-OV-3 cells assessed as cell growth at 10 uM incubated for 48 hrs by SRB assay relative to control. Particulars: read-out: Activity. It is filed as functional. The essentials: as §2
A further data set concerns IGROV-1. The experiment in a line: Antiproliferative activity against human IGROV-1 cells assessed as cell growth at 10 uM incubated for 48 hrs by SRB assay relative to control. It is filed as functional. The note with it: read-out: Activity. The method in brief: as §1
The test system of another data set is MDA-MB-468. The experiment in a line: Antiproliferative activity against human MDA-MB-468 cells assessed as cell growth at 10 uM incubated for 48 hrs by SRB assay relative to control. It is filed as functional. Particulars: read-out: Activity. The essentials:
as §1

The next data set concerns NCI-H23. Nature of the data set: Antiproliferative activity against human NCI-H23 cells assessed as cell growth at 10 uM incubated for 48 hrs by SRB assay relative to control. The note with it: read-out: Activity. Type of data set: functional. The method in brief:
as §1

Another data set relates to NCI-H322M. The experiment in a line: Antiproliferative activity against human NCI-H322M cells assessed as cell growth at 10 uM incubated for 48 hrs by SRB assay relative to control. Type of data set: functional. Particulars: read-out: Activity. The essentials:
as §1

The test system of the next data set is UACC-257. The experiment in a line: Antiproliferative activity against human UACC-257 cells assessed as cell growth at 10 uM incubated for 48 hrs by SRB assay relative to control. It is filed as functional. Particulars: read-out: Activity. The essentials:
as §2

A further data set deals with SNB-19. Nature of the data set: Antiproliferative activity against human SNB-19 cells assessed as cell growth at 10 uM incubated for 48 hrs by SRB assay relative to control. Type of data set: functional. The note with it: read-out: Activity. The method in brief: as §2
The next data set has as its system EKVX. Nature of the data set: Antiproliferative activity against human EKVX cells assessed as cell growth at 10 uM incubated for 48 hrs by SRB assay relative to control. Particulars: read-out: Activity. It is filed as functional. The method in brief:
as §1

The next data set deals with A498. Nature of the data set: Antiproliferative activity against human A498 cells assessed as cell growth at 10 uM incubated for 48 hrs by SRB assay relative to control. The note with it: read-out: Activity. It is filed as functional. The essentials:
as §1

The subject of the next data set is HT-29. The experiment in a line: Antiproliferative activity against human HT-29 cells assessed as cell growth at 10 uM incubated for 48 hrs by SRB assay relative to control. The note with it: read-out: Activity. Type of data set: functional. The essentials: as §1

In ChEMBL document CHEMBL5230083, “Novel 2, 5-diketopiperazine derivatives as potent selective histone deacetylase 6 inhibitors: Rational design, synthesis and antiproliferative activity” (Eur J Med Chem, 2020) one finds growth and IC50 data, which are given here for two compounds.

SMILES strings stand for the structures. pIC50: −log10 of the molar value.

As usually defined, the pIC50 is the negative decadic logarithm of the IC50, by convention in mol/L. The low end stands for a large IC50, the high end for a small IC50. Usually IC50 stands for the concentration that gives 50% inhibition.

On to `O=C1CN(Cc2ccc(C(=O)NO)cc2)C(=O)[C@@H](Cc2c[nH]c3ccccc23)N1`, for which the growth at 10 µM in the data set on HCC 2998 turned out to be 103%; with T47D it was 87.3%; with NCI/ADR-RES, 104%; in the data set on OVCAR-3 it was 104%; with ACHN it was 104%; in the data set with MDA-MB-435, 102%. In addition, the growth at 10 µM with PC-3 worked out at 97.5%; in the data set with HCT-15, 103%; in the data set with RXF 393 it was 105%; in the data set with KM12, 102%; with SK-OV-3 it was 96.5%; in the data set with IGROV-1, 101%. Also, the growth at 10 µM was 107% with MDA-MB-468; 101% in the data set with NCI-H23; 99.1% in the data set on NCI-H322M; 96.1% in the data set on UACC-257; 96.8% with SNB-19; 106% in the data set on EKVX. For the same compound, the growth at 10 µM was determined as 85% with A498 and 104% in the data set on HT-29. The compound further gave a pIC50 in data set [1] of 9.14. The IC50 at 72 hrs in [2] is > 100000 nM.

For `O=C(NO)c1ccc(CN2CC(=O)N(Cc3ccccc3)[C@H](Cc3ccccc3)C2=O)cc1`, the growth at 10 µM in the data set with HCC 2998 worked out at 85.9%; in the data set on T47D, 69.1%; with NCI/ADR-RES it was 94.5%; in the data set with OVCAR-3, 79.7%; with ACHN, 90.6%; in the data set with MDA-MB-435, 91.3%. The growth at 10 µM in the data set with PC-3 worked out at 76.5%; with HCT-15, 74.3%; in the data set with RXF 393, 86%; with KM12 it was 86.9%; in the data set on SK-OV-3, 90.4%; in the data set on IGROV-1 it was 89%. Further, the growth at 10 µM turned out to be 79.9% in the data set with MDA-MB-468; 86.7% with NCI-H23; 89.5% with NCI-H322M; 69.3% in the data set on UACC-257; 85.4% in the data set with SNB-19; 88.2% in the data set on EKVX. Moreover, the figures for the growth at 10 µM in the data set with A498 and in the data set with HT-29 were 67.4% and 87.9%, respectively. The pIC50 in data set [1] was 8.01. Besides, in data set [2], the IC50 at 72 hrs is > 100000 nM.
